Legend:
[1] = tested on: Rat; test: concentration in plasma after dosing; conditions: dosed: 2-Hydroxy-4-methoxybenzophenone, 500 mg/kg, oral, Male, F344
[2] = tested on: Rat; test: concentration in plasma after dosing; conditions: dosed: 2-Hydroxy-4-methoxybenzophenone, 100 mg/kg, oral, Male, F344
[3] = tested on: Mouse; test: concentration in plasma after dosing; conditions: 10 min; dosed: 2-Hydroxy-4-methoxybenzophenone; 50 mg/kg; iv; Male; B6C3F1
[4] = tested on: Mouse; test: concentration in plasma after dosing; conditions: 10 min; dosed: 2-Hydroxy-4-methoxybenzophenone; 500 mg/kg; oral; Male; B6C3F1
[5] = tested on: Mouse; test: concentration in plasma after dosing; conditions: 2 h; dosed: 2-Hydroxy-4-methoxybenzophenone; 250 mg/kg; oral; Male; B6C3F1
[6] = tested on: Rat; test: concentration in liver after dosing; conditions: 0.5 h; dosed: Fluorotelomer alcohol 8+2; 24 mg/kg; oral; Male; Harlan Sprague Dawley
[7] = tested on: Rat; test: concentration in plasma after dosing; conditions: 192 h; dosed: 678-39-7; 12 mg/kg; iv; Male; F344
[8] = tested on: Rat; test: concentration in kidney after dosing; conditions: 1 h; dosed: Fluorotelomer alcohol 8+2; 80 mg/kg; oral; Female; Harlan Sprague Dawley
[9] = tested on: Rat; test: concentration in plasma after dosing; conditions: dosed: 678-39-7, 12 mg/kg, iv, Male, F344
[10] = tested on: Rat; test: concentration in liver after dosing; conditions: 12 h; dosed: Potassium Perfluorobutane Sulfonate; 20 mg/kg; oral; Male; Harlan Sprague Dawley
[11] = tested on: mouse; test: concentration in blood after dosing; conditions: dosed: benzo[a]pyrene, 15 mg/kg, oral, C57BL/6J
Method in brief: (§1)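 Points were largely digitised from plot screenshots with WebPlotDigitizer or otherwise copied from tables, and they remain in the units each source reported. They come from published in vivo toxicokinetic studies and two structured collections. Sampling and analytical methods follow each source and were often not reported.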

[12] = tested on: monkey; test: concentration in blood after dosing; conditions: dosed: methanol, inhalation, duration: 6 hr, male, Macaca mulatta
Method in brief: as §1

[13] = tested on: human; test: concentration in blood after dosing
Method in brief: as §1

COc1ccc(C(=O)c2ccccc2)c(O)c1 [2-Hydroxy-4-methoxybenzophenone]
concentration in plasma [ng/mL]
Conditions | 2.5 min | 3 h | 4 h | 10 min
[1] | 6.4 | – | 578 | –
[2] | – | 21.2 | – | 17.3

Conditions | concentration in plasma [ng/mL]
[3] | 11900
[4] | 93.1
[5] | 34

O=C(O)C(F)(F)C(F)(F)C(F)(F)C(F)(F)C(F)(F)C(F)(F)C(F)(F)F [Perfluorooctanoic acid]
Conditions | concentration in kidney [ng/g] | concentration in liver [ng/g] | concentration in plasma [ng/mL]
[6] | – | 300 | –
[7] | – | – | 310
[8] | 568 | – | –

[9]
Conditions | concentration in plasma [ng/mL]
0.75 h | 332
12 h | 524

O=S(=O)([O-])C(F)(F)C(F)(F)C(F)(F)C(F)(F)F.[K+] [Potassium Perfluorobutane Sulfonate]
Conditions | concentration in liver [ng/g]
[10] | 9420

c1ccc2c(c1)cc1ccc3cccc4ccc2c1c34 [benzo[a]pyrene]
[11]
Conditions | concentration in blood [ng/mL]
0.4576 h | 68.9
0.4733 h | 61
0.9942 h | 148
1.01 h | 190
1.436 h | 196
1.452 h | 276
1.957 h | 239
1.989 h | 253
3.014 h | 282
3.046 h | 85
4.04 h | 258
4.072 h | 15.5
4.94 h | 8.52
5.934 h | 6.45
6.013 h | 252
9.028 h | 65.1
11.99 h | 18.4
14.99 h | 6.86

CO [methanol]
[12]
Conditions | concentration in blood [ng/mL]
0.5142 h, 2000 ppm | 54500
0.5644 h, 1200 ppm | 35700
1.044 h, 1200 ppm | 31200
1.066 h, 2000 ppm | 52700
1.558 h, 1200 ppm | 31400
1.603 h, 2000 ppm | 47700
2.036 h, 1200 ppm | 27700
2.065 h, 2000 ppm | 39000
3.014 h, 1200 ppm | 21100
3.019 h, 2000 ppm | 40300
4.525 h, 1200 ppm | 14300
4.556 h, 2000 ppm | 24100
6.067 h, 2000 ppm | 16300
6.073 h, 1200 ppm | 10300
8.074 h, 2000 ppm | 9200
8.076 h, 1200 ppm | 7660
10 h, 1200 ppm | 7870
10.06 h, 2000 ppm | 7580
97 s, 1200 ppm | 38600
101 s, 2000 ppm | 65800

CC(C)(C)O [tert-butyl alcohol]
[13], inhalation, duration: 4 hr
Conditions | concentration in blood [nM]
1.944 h, dosed: methyl tert-butyl ether, 4.5 ppm | 1930
1.995 h, dosed: methyl tert-butyl ether, 38.7 ppm | 22200
2.028 h, dosed: ethyl tert-butyl ether, 40.6 ppm | 12800
2.045 h, dosed: ethyl tert-butyl ether, 4.5 ppm | 1690
3.934 h, dosed: methyl tert-butyl ether, 4.5 ppm | 1730
3.985 h, dosed: methyl tert-butyl ether, 38.7 ppm | 17800
4.023 h, dosed: ethyl tert-butyl ether, 4.5 ppm | 1620
4.023 h, dosed: ethyl tert-butyl ether, 40.6 ppm | 11000
5.95 h, dosed: methyl tert-butyl ether, 4.5 ppm | 1580
6.001 h, dosed: methyl tert-butyl ether, 38.7 ppm | 12500
6.034 h, dosed: ethyl tert-butyl ether, 4.5 ppm | 1170
6.034 h, dosed: ethyl tert-butyl ether, 40.6 ppm | 9280
7.952 h, dosed: methyl tert-butyl ether, 4.5 ppm | 917
7.96 h, dosed: ethyl tert-butyl ether, 4.5 ppm | 1100
7.977 h, dosed: ethyl tert-butyl ether, 40.6 ppm | 8400
8.017 h, dosed: methyl tert-butyl ether, 38.7 ppm | 10000
9.972 h, dosed: ethyl tert-butyl ether, 4.5 ppm | 771
9.972 h, dosed: ethyl tert-butyl ether, 40.6 ppm | 6190
10.03 h, dosed: methyl tert-butyl ether, 38.7 ppm | 8310
11.93 h, dosed: ethyl tert-butyl ether, 4.5 ppm | 905
11.98 h, dosed: ethyl tert-butyl ether, 40.6 ppm | 5880
12.05 h, dosed: methyl tert-butyl ether, 38.7 ppm | 5730
18 s, dosed: methyl tert-butyl ether, 4.5 ppm | 2660
20 s, dosed: methyl tert-butyl ether, 38.7 ppm | 21800
23.91 h, dosed: ethyl tert-butyl ether, 40.6 ppm | 2670
23.99 h, dosed: methyl tert-butyl ether, 38.7 ppm | 1140
61 s, dosed: ethyl tert-butyl ether, 4.5 ppm | 1870
61 s, dosed: ethyl tert-butyl ether, 40.6 ppm | 14300

[13], dosed: methyl tert-butyl ether, oral
Conditions | concentration in blood [nM]
0.9669 h, 5 mg | 463
1.015 h, 15 mg | 1880
1.979 h, 15 mg | 1700
1.982 h, 5 mg | 430
2.968 h, 15 mg | 1580
2.972 h, 5 mg | 391
3.958 h, 15 mg | 1510
3.961 h, 5 mg | 370
5.915 h, 5 mg | 318
5.962 h, 15 mg | 1230
7.92 h, 5 mg | 290
7.966 h, 15 mg | 983
9.925 h, 5 mg | 236
9.97 h, 15 mg | 937
11.95 h, 15 mg | 806
12.01 h, 5 mg | 199
23.95 h, 15 mg | 268
23.99 h, 5 mg | 53.5
